Assay results taken from ChEMBL document CHEMBL4219177, “Synthesis and evaluation of the antibacterial activities of aryl substituted dihydrotriazine derivatives” (Bioorg Med Chem Lett, 2018).
pIC50: −log10 of the molar value. In brackets after ≈: the same amount, converted by molar mass.

Assays:
L02 = experiment: Cytotoxicity against human L02 cells assessed as growth inhibition after 24 hrs by MTT assay; format: cell-based; conditions: L02, 24 h
Staphylococcus aureus [1] = experiment: Antibacterial activity against methicillin-resistant Staphylococcus aureus isolate CCARM 3167 after 24 hrs by two-fold serial dilution method; format: functional; conditions: isolate CCARM 3167, 24 h
Escherichia coli [2] = experiment: Antibacterial activity against Escherichia coli 1924 after 24 hrs by two-fold serial dilution method; format: functional; conditions: Escherichia coli, 1924, 24 h
Procedure, shortened: (§1)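 Bacteria grown to mid-log phase in Mueller-Hinton broth, diluted 1000-fold, and inoculated at 10^5 CFU/mL. Compounds were dissolved in DMSO (final ≤0.05%) and two-fold serially diluted. MIC was the lowest concentration giving complete growth inhibition after 24 h at 37 °C, with growth read as absorbance at 650 nm. Each experiment was run three times.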

Candida albicans = experiment: Antifungal activity against Candida albicans 7535 after 24 hrs by two-fold serial dilution method; format: functional; conditions: Candida albicans, 7535, 24 h
Staphylococcus aureus [3] = experiment: Antibacterial activity against quinolone-resistant Staphylococcus aureus isolate CCARM 3505 after 24 hrs by two-fold serial dilution method; format: functional; conditions: isolate CCARM 3505, 24 h
Procedure, shortened: (§2)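 Broth microdilution MIC. Bacteria were grown to mid-log phase in Mueller-Hinton broth, diluted 1000-fold, and inoculated at 10^5 CFU/mL. Compounds in DMSO (final ≤0.05%) were tested as two-fold serial dilutions from 64 to 0.25. Plates were incubated 24 h at 37 °C and growth read as absorbance at 650 nm. MIC = concentration completely inhibiting growth. Experiments were run three times.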

Staphylococcus aureus [4] = experiment: Antibacterial activity against Staphylococcus aureus 4220 after 24 hrs by two-fold serial dilution method; format: functional; conditions: RN4220, 24 h; procedure, shortened: as §2
Streptococcus mutans = experiment: Antibacterial activity against Streptococcus mutans 3289 after 24 hrs by two-fold serial dilution method; format: functional; conditions: Streptococcus mutans, 3289, 24 h
Pseudomonas aeruginosa = experiment: Antibacterial activity against Pseudomonas aeruginosa 2742 after 24 hrs by two-fold serial dilution method; format: functional; conditions: Pseudomonas aeruginosa, 2742, 24 h; procedure, shortened: as §1
Salmonella typhimurium = experiment: Antibacterial activity against Salmonella typhimurium 2421 after 24 hrs by two-fold serial dilution method; format: functional, Salmonella enterica subsp. enterica serovar Typhimurium; conditions: Salmonella enterica, 2421, 24 h; procedure, shortened: as §1
Staphylococcus aureus [5] = experiment: Potency index, ratio of gatifloxacin MIC to compound MIC for quinolone-resistant Staphylococcus aureus isolate CCARM 3505; format: functional
Escherichia coli [6] = experiment: Potency index, ratio of moxifloxacin MIC to compound MIC for Escherichia coli 1924; format: functional
Escherichia coli [7] = experiment: Potency index, ratio of gatifloxacin MIC to compound MIC for Escherichia coli 1924; format: functional
Staphylococcus aureus [8] = experiment: Potency index, ratio of moxifloxacin MIC to compound MIC for quinolone-resistant Staphylococcus aureus isolate CCARM 3505; format: functional
[9] = target: Dihydrofolate reductase (Staphylococcus aureus) (UniProt P0A017); experiment: Inhibition of Staphylococcus aureus DHFR at 10 uM after 1.5 hrs by ELISA relative to control; conditions: Staphylococcus aureus subsp. aureus RN4220
Sequence of Dihydrofolate reductase (Staphylococcus aureus) (P0A017 2-159 limits assumed): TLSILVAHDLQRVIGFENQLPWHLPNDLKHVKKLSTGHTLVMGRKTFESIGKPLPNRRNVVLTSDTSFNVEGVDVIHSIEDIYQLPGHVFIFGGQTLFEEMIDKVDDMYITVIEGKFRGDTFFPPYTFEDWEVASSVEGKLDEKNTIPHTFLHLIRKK

Row | Structure (SMILES) | pIC50 (L02) | MIC (Staphylococcus aureus [1]) | MIC (Escherichia coli [2]) [µg/mL] | MIC (Candida albicans) [µg/mL] | MIC (Staphylococcus aureus [3]) [µg/mL] | MIC (Staphylococcus aureus [4]) | MIC (Streptococcus mutans) [µg/mL] | MIC (Pseudomonas aeruginosa) [µg/mL] | MIC (Salmonella typhimurium) [µg/mL] | Ratio (Staphylococcus aureus [5]) | Ratio (Escherichia coli [6]) | Ratio (Escherichia coli [7]) | Ratio (Staphylococcus aureus [8]) | inhibition [9] [%]
1 | CN(C)C1=NC(c2ccc3cc(OCC(=O)c4ccc(Br)cc4)ccc3c2)N=C(N)N1 (stereo unspecified) | 4.23 | 8.35 µM | 8 (≈ 16.7 µM) | 16 (≈ 33.3 µM) | 4 (≈ 8.33 µM) | 16.7 µM | 8 (≈ 16.7 µM) | 64 (≈ 133 µM) | 64 (≈ 133 µM) | – | – | – | – | –
2 | CN(C)C1=NC(c2ccc3cc(OCc4ccccc4F)ccc3c2)N=C(N)N1 (stereo unspecified) | – | 2 µg/mL | 4 (≈ 10.2 µM) | 4 (≈ 10.2 µM) | 4 (≈ 10.2 µM) | 2 µg/mL | 4 (≈ 10.2 µM) | 64 (≈ 163 µM) | 64 (≈ 163 µM) | – | – | – | – | –
3 | OC(Cn1cncn1)(Cn1cncn1)c1ccc(F)cc1F [FLUCONAZOLE] | – | – | – | – | – | – | 1 (≈ 3.27 µM) | – | – | – | – | – | – | –
4 | CN(C)C1=NC(c2ccc3cc(OCc4ccc(Cl)cc4)ccc3c2)N=C(N)N1 (stereo unspecified) | – | 1 µg/mL | 1 (≈ 2.45 µM) | 1 (≈ 2.45 µM) | 1 (≈ 2.45 µM) | 1 µg/mL | 1 (≈ 2.45 µM) | 64 (≈ 157 µM) | 64 (≈ 157 µM) | – | – | – | – | –
5 | CN(C)C1=NC(c2ccc3cc(OCc4ccccc4)ccc3c2)N=C(N)N1 (stereo unspecified) | – | 8 µg/mL | 8 (≈ 21.4 µM) | 8 (≈ 21.4 µM) | 8 (≈ 21.4 µM) | 16 µg/mL | 8 (≈ 21.4 µM) | > 64 | > 64 | – | – | – | – | –
6 | COc1c(N2CCNC(C)C2)c(F)cc2c(=O)c(C(=O)O)cn(C3CC3)c12 (stereo unspecified) [GATIFLOXACIN] | – | 2 µg/mL | 2 (≈ 5.33 µM) | 0.5 (≈ 1.33 µM) | 8 (≈ 21.3 µM) | 0.25 µg/mL | 0.25 (≈ 0.666 µM) | 1 (≈ 2.66 µM) | – | – | – | – | – | –
7 | CN(C)C1=NC(c2ccc3cc(OCc4ccc(Cl)cc4Cl)ccc3c2)N=C(N)N1 (stereo unspecified) | 4.23 | 2.27 µM | 0.5 (≈ 1.13 µM) | 1 (≈ 2.26 µM) | 0.5 (≈ 1.13 µM) | 1.13 µM | 1 (≈ 2.26 µM) | 64 (≈ 145 µM) | 64 (≈ 145 µM) | 16 | 4 | 4 | 8 | 58
8 | COc1cccc(C(=O)/C=C/c2ccc(C3N=C(N)NC(N(C)C)=N3)cc2)c1 (stereo unspecified) | – | 16 µg/mL | 16 (≈ 42.4 µM) | 16 (≈ 42.4 µM) | 16 (≈ 42.4 µM) | 32 µg/mL | 16 (≈ 42.4 µM) | > 64 | > 64 | – | – | – | – | –
9 | CN(C)C1=NC(c2ccc(/C=C/C(=O)c3ccc(Cl)cc3Cl)cc2)N=C(N)N1 (stereo unspecified) | 4.35 | 19.3 µM | 8 (≈ 19.2 µM) | 8 (≈ 19.2 µM) | 8 (≈ 19.2 µM) | 19.3 µM | 4 (≈ 9.61 µM) | 64 (≈ 154 µM) | > 64 | – | – | – | – | –
10 | COc1ccccc1C(=O)/C=C/c1ccc(C2N=C(N)NC(N(C)C)=N2)cc1 (stereo unspecified) | – | 64 µg/mL | 64 (≈ 170 µM) | 32 (≈ 84.8 µM) | 64 (≈ 170 µM) | 64 µg/mL | 64 (≈ 170 µM) | > 64 | > 64 | – | – | – | – | –
11 | CN(C)C1=NC(c2ccc3cc(OCC(=O)c4ccccc4)ccc3c2)N=C(N)N1 (stereo unspecified) | – | 32 µg/mL | 64 (≈ 159 µM) | 32 (≈ 79.7 µM) | 32 (≈ 79.7 µM) | 32 µg/mL | 64 (≈ 159 µM) | > 64 | > 64 | – | – | – | – | –
12 | Cc1ccc(C(=O)/C=C/c2ccc(C3N=C(N)NC(N(C)C)=N3)cc2)cc1 (stereo unspecified) | – | 16 µg/mL | 32 (≈ 88.5 µM) | 16 (≈ 44.3 µM) | 16 (≈ 44.3 µM) | 32 µg/mL | 16 (≈ 44.3 µM) | > 64 | > 64 | – | – | – | – | –
13 | CN(C)C1=NC(c2ccc(OCc3ccc(F)cc3)cc2)N=C(N)N1 (stereo unspecified) | – | 32 µg/mL | 64 (≈ 187 µM) | 64 (≈ 187 µM) | 64 (≈ 187 µM) | 64 µg/mL | 64 (≈ 187 µM) | > 64 | > 64 | – | – | – | – | –
14 | CN(C)C1=NC(c2ccc(/C=C/C(=O)c3ccccc3)cc2)N=C(N)N1 (stereo unspecified) | – | 32 µg/mL | 64 (≈ 184 µM) | 32 (≈ 92.1 µM) | 32 (≈ 92.1 µM) | 32 µg/mL | 32 (≈ 92.1 µM) | > 64 | > 64 | – | – | – | – | –
15 | COc1c(N2C[C@@H]3CCCN[C@@H]3C2)c(F)cc2c(=O)c(C(=O)O)cn(C3CC3)c12 [MOXIFLOXACIN] | – | – | – | – | 1 (≈ 2.49 µM) | 4 µg/mL | – | 0.5 (≈ 1.25 µM) | – | – | – | – | – | –
16 | CN(C)C1=NC(c2ccc(OCc3ccccc3)cc2)N=C(N)N1 (stereo unspecified) | – | 32 µg/mL | 32 (≈ 98.9 µM) | 32 (≈ 98.9 µM) | 32 (≈ 98.9 µM) | 64 µg/mL | 32 (≈ 98.9 µM) | > 64 | > 64 | – | – | – | – | –
17 | CN(C)C1=NC(c2ccc3cc(OCc4cccc(Cl)c4)ccc3c2)N=C(N)N1 (stereo unspecified) | – | 1 µg/mL | 1 (≈ 2.45 µM) | 1 (≈ 2.45 µM) | 1 (≈ 2.45 µM) | 2 µg/mL | 2 (≈ 4.9 µM) | 64 (≈ 157 µM) | 64 (≈ 157 µM) | – | – | – | – | –
18 | CN(C)C1=NC(c2ccc(/C=C/C(=O)c3ccccc3Br)cc2)N=C(N)N1 (stereo unspecified) | – | 32 µg/mL | 64 (≈ 150 µM) | 32 (≈ 75.1 µM) | 32 (≈ 75.1 µM) | 64 µg/mL | 16 (≈ 37.5 µM) | > 64 | > 64 | – | – | – | – | –
19 | CN(C)C1=NC(c2ccc(OCC(=O)c3ccc(Br)cc3)cc2)N=C(N)N1 (stereo unspecified) | – | 32 µg/mL | 64 (≈ 149 µM) | 32 (≈ 74.4 µM) | 64 (≈ 149 µM) | 32 µg/mL | 32 (≈ 74.4 µM) | > 64 | > 64 | – | – | – | – | –
20 | CN(C)C1=NC(c2ccc(/C=C/C(=O)c3ccc(Br)cc3)cc2)N=C(N)N1 (stereo unspecified) | – | 8 µg/mL | 16 (≈ 37.5 µM) | 16 (≈ 37.5 µM) | 8 (≈ 18.8 µM) | 16 µg/mL | 16 (≈ 37.5 µM) | > 64 | > 64 | – | – | – | – | –
21 | CN(C)C1=NC(c2ccc3cc(OCc4ccc(Br)cc4)ccc3c2)N=C(N)N1 (stereo unspecified) | – | 1 µg/mL | 1 (≈ 2.21 µM) | 1 (≈ 2.21 µM) | 1 (≈ 2.21 µM) | 1 µg/mL | 1 (≈ 2.21 µM) | 64 (≈ 141 µM) | 64 (≈ 141 µM) | – | – | – | – | –
22 | CN(C)C1=NC(c2ccc(OCC(=O)c3ccccc3)cc2)N=C(N)N1 (stereo unspecified) | – | > 64 µg/mL | > 64 | > 64 | > 64 | > 64 µg/mL | > 64 | > 64 | > 64 | – | – | – | – | –
23 | CN(C)C1=NC(c2ccc(/C=C/C(=O)c3ccc(F)cc3)cc2)N=C(N)N1 (stereo unspecified) | – | 32 µg/mL | 32 (≈ 87.6 µM) | 32 (≈ 87.6 µM) | 32 (≈ 87.6 µM) | 32 µg/mL | 16 (≈ 43.8 µM) | > 64 | > 64 | – | – | – | – | –
24 | CN(C)C1=NC(c2ccc3cc(OCc4ccccc4Cl)ccc3c2)N=C(N)N1 (stereo unspecified) | – | 1 µg/mL | 1 (≈ 2.45 µM) | 1 (≈ 2.45 µM) | 1 (≈ 2.45 µM) | 2 µg/mL | 2 (≈ 4.9 µM) | 64 (≈ 157 µM) | 64 (≈ 157 µM) | – | – | – | – | –
25 | Cc1ccc(COc2ccc3cc(C4N=C(N)NC(N(C)C)=N4)ccc3c2)cc1 (stereo unspecified) | – | 2 µg/mL | 2 (≈ 5.16 µM) | 4 (≈ 10.3 µM) | 2 (≈ 5.16 µM) | 2 µg/mL | 2 (≈ 5.16 µM) | 64 (≈ 165 µM) | 64 (≈ 165 µM) | – | – | – | – | –
26 | Cc1ccc(COc2ccc(C3N=C(N)NC(N(C)C)=N3)cc2)cc1 (stereo unspecified) | – | 32 µg/mL | 16 (≈ 47.4 µM) | 16 (≈ 47.4 µM) | 32 (≈ 94.8 µM) | 32 µg/mL | 16 (≈ 47.4 µM) | > 64 | > 64 | – | – | – | – | –
27 | Cc1ccc(C(=O)/C=C/c2ccc(C3N=C(N)NC(N(C)C)=N3)cc2)c(C)c1 (stereo unspecified) | – | 32 µg/mL | 32 (≈ 85.2 µM) | 32 (≈ 85.2 µM) | 32 (≈ 85.2 µM) | 32 µg/mL | 32 (≈ 85.2 µM) | > 64 | > 64 | – | – | – | – | –
